# Results from PMC10195017 (Journal of Immunotherapy and Precision Oncology, 2023).
# “Also recorded” adds a separate entry of the source. Like-named read-outs stand apart in the source and are kept apart here.
# Assays:
# Tregs [1] = conditions: mice; 8 mg/kg twice a day IP and 16 mg/kg every day IP; cited from earlier work
# [2] = Octanol-water partition coefficient; assay type: physicochemical
# pKa = assay type: physicochemical
# P-gp = P-gp (Homo sapiens, UniProt P08183); assay: MDCK-MDR1 permeability; assay type: in vitro ADME
# P-gp, sequence (P08183 whole entry): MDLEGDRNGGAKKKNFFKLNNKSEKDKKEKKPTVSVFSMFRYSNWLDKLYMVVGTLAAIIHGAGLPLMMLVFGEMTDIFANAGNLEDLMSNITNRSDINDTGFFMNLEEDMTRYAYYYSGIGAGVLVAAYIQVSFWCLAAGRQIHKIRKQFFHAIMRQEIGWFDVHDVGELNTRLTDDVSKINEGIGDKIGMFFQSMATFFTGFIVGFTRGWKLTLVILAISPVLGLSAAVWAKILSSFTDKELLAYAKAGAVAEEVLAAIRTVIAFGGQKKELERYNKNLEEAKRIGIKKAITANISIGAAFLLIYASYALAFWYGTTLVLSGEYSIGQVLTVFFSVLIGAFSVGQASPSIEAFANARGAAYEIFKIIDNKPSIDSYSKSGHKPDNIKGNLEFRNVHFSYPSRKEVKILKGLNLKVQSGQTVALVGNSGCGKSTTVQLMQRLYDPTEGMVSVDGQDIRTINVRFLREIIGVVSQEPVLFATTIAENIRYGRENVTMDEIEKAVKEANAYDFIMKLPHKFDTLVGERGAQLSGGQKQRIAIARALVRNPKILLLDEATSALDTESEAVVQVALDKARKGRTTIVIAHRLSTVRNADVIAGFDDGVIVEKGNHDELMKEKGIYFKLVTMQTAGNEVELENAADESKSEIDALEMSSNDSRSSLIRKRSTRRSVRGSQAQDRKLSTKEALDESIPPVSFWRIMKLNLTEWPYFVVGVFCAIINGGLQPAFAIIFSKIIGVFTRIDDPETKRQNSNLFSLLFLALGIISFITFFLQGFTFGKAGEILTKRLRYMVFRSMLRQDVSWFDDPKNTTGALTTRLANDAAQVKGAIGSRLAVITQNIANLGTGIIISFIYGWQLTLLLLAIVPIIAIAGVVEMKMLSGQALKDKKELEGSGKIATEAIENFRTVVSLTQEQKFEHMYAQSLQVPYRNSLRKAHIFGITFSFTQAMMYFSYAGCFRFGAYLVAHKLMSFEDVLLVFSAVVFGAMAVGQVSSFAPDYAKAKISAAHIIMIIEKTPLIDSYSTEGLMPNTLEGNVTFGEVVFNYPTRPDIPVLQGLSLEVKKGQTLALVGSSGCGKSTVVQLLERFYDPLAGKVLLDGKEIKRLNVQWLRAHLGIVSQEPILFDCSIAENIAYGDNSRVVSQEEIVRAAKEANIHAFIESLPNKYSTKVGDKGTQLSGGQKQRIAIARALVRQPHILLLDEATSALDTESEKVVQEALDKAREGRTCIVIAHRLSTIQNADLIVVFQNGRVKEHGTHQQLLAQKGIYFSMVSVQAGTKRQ
# Caco-2 = Caco-2 permeability; assay type: in vitro ADME; conditions: Caco-2 assay
# Aqueous solubility = assay type: physicochemical
# [3] = Plasma pharmacokinetics in male C57BL/6J mice after a single dose; assay type: in vivo; conditions: non-tumor-bearing animals
# MALT1 [4] = conditions: cited from earlier work
# Tregs [5] = conditions: dogs; efficacious treatment; cited from earlier work
# Tregs [6] = conditions: rats; efficacious treatment; cited from earlier work
# D4M.3A = assay: In vivo tumor growth, D4M.3A syngeneic tumor model; design: species or system C57BL/6J mice; conditions: for tumor growth, comparison of both salt forms: 32 mg/kg IP, QD, D4M.3A tumor-challenged mice, with and without anti-PD-1; for tumor growth, combination effect: combination with anti-PD-1, D4M.3A model; for tumor growth response: monotherapy, poorly immunogenic D4M.3A model, high doses of MPT-0118 or MPT-0308
# How it was run: (§1)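 Mice were 6-week-old male C57BL/6J, n = 10 per cohort. Tumor cells were trypsinized and spun 400g for 5 min, then put into the right hind flank: MC38 1 × 10^6 in 50:50 Cultrex:PBS, D4M.3A 1 × 10^6 in PBS, B16.F10 0.5 × 10^6 in HBSS. Test compound given once daily IP or by oral gavage from day 7 (B16.F10), 8 (MC38) or 9 (D4M.3A). Anti-PD-1, 200 μg IP ×3, every other day, 6 h after compound. Caliper volume = w² × l/2. Two-way ANOVA/Bonferroni on last treatment day.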
# B16.F10 = assay: In vivo tumor growth, B16.F10 syngeneic tumor model; design: species or system C57BL/6J mice; conditions: combination with anti-PD-1
# How it was run: as §1
# PDOTS = assay: Viability of patient-derived organotypic tumor spheroids; assay type: cell-based, human; conditions: 5 μM in combination with anti-PD-1, + αIFNγ 10 μg/mL
# How it was run: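 Colorectal cancer and melanoma resection samples were made into organotypic spheroids that kept their native immune cells. These were embedded in collagen in a 3D microfluidic device and cultured 5–7 days in DMEM with the test compound (3–5 μM). Arms were ± pembrolizumab 250 μg/mL, each ± anti-human IFNγ 10 μg/mL. Viability was measured by Hoechst 33342/propidium iodide imaging (45 min, 37 °C, 5% CO2) as live cell area. Results were given as percent change versus untreated control.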
# [7] = Plasma and tumor pharmacokinetics at steady-state in D4M.3A tumor-bearing mice; assay type: in vivo, C57BL/6J mice; conditions: 64 mg/kg/day oral, steady-state after 21 days
# How it was run: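 Male C57BL/6J mice bearing D4M.3A tumors were pretreated for 21 days with the test compound (succinate salt) at 64 mg/kg orally. Plasma and tumor drug concentrations were then measured at steady state.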
# circulating Tregs = assay: Circulating Treg frequencies in non-tumor-bearing rats; assay type: in vivo, Harlan Sprague Dawley rats; conditions: 30 mg/kg orally, daily, 15 days; female rats; vs vehicle
# How it was run: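 Female Harlan Sprague Dawley rats, non-tumor-bearing, received the test compound at 30 mg/kg orally once daily for 15 days, with a vehicle group (n = 5 per cohort). Blood was drawn from the same animals on days −1, 3, 5, 7, 10 and 14. After red cell lysis, samples got viability dye, CD3/CD4/CD8/CD25 surface staining, fixation and permeabilization, and FoxP3 staining. Tregs (CD3+CD4+CD8α−FoxP3+) were counted as % of CD4+ cells and normalized to day −1 (100%). Unpaired t test per time point […].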
# tumor-infiltrating Tregs = assay: Flow cytometry of tumor-infiltrating Tregs in D4M.3A-injected mice; assay type: in vivo, C57BL/6J mice; conditions: combination therapy with anti-PD-1; D4M.3A tumors; mean ± SEM; pooled MPT-0118 and MPT-0308 (n = 16)
# MC38 = assay: In vivo tumor growth, MC38 syngeneic tumor model; design: species or system C57BL/6J mice
# How it was run: as §1
# MALT1 [8] = molecular target: T1, MALT1 (Mus musculus, UniProt Q2TBA3); assay: MALT1-cleaved CYLD-ct flow cytometry assay in murine CD4+ T cells; assay type: cell-based; conditions: for MALT1 inhibition: murine CD4+ T cells
# T1 sequence (Q2TBA3 1-832): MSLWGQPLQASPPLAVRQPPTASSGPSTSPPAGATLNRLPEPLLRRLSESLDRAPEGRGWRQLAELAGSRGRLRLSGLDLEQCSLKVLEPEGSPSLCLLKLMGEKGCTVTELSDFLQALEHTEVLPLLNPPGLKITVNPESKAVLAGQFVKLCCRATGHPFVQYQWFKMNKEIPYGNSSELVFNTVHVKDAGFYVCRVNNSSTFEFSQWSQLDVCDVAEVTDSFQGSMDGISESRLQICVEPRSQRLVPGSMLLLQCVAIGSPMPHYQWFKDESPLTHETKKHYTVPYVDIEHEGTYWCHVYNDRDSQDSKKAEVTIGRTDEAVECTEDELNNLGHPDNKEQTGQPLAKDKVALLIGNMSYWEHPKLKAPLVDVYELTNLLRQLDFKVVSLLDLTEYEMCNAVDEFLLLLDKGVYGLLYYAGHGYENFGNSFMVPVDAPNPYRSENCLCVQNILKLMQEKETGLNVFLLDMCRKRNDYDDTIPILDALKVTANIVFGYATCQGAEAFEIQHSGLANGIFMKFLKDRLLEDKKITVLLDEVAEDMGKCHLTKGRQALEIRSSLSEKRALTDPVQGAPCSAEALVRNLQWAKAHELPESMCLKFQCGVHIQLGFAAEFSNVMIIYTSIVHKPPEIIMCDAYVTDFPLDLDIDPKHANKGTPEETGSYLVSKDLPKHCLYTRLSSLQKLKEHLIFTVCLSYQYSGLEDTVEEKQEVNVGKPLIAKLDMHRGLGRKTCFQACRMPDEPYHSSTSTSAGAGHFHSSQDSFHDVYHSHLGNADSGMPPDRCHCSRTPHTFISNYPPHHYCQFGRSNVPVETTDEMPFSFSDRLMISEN
# How it was run: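 Murine CD4+ T cells were treated with a dose titration of the test compound or DMSO, then stimulated with PMA plus ionomycin. MALT1 activity was read by flow cytometry as the CYLD C-terminal cleavage product. Detection used the in-house neoepitope monoclonal 25F10, which recognizes both human and mouse cleaved CYLD. Median fluorescence intensity was compared with DMSO-treated cells. n = 3, mean ± SEM.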
# [9] = system: D4M.3A murine melanoma tumor spheroids; assay: Viability of cell-line-derived D4M.3A tumor spheroids; assay type: cell-based, mouse; conditions: doses up to 10 μM; day 4
# How it was run: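 D4M.3A cell-line-derived tumor spheroids were embedded in collagen in a 3D microfluidic device (gel set 30 min, 37 °C). They were cultured in DMEM with the test compound at 0.3–10 μM for 4 days. Live/dead staining used Hoechst 33342/propidium iodide (45 min, 37 °C, 5% CO2), followed by fluorescence imaging and total raw cell area per dye. Live signal was expressed as percent change or log2 fold change relative to untreated control.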
# MC38 MDOTS = assay: Viability of MC38 MDOTS; assay type: cell-based, mouse; conditions: day 6
# How it was run: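 MC38-derived spheroids kept their resident immune cells. They were mixed with collagen, loaded into the central gel region of a 3D microfluidic device, and set for 30 min at 37 °C. They were then hydrated with DMEM containing test compound 3 μM ± anti-mouse IFNγ 10 μg/mL, or anti-IFNγ alone, for 6 days. Viability was read by Hoechst 33342/propidium iodide staining (45 min, 37 °C, 5% CO2) and fluorescence imaging of total cell area per dye. Live signal was expressed as percent or log2 fold change versus control.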
compound,measurement,setting,value
"CN1CCCC(CN2c3ccccc3Sc3ccccc32)C1 (racemic) [mepazine racemate, mepazine]",Treg frequencies in peripheral blood,Tregs [1],no effect
CN1CCC[C@H](CN2c3ccccc3Sc3ccccc32)C1 [(S)-mepazine],logP,[2],5.29
same,pKa,pKa,9.2
same,P-gp substrate,P-gp,not a P-gp substrate
same,mean apparent AB permeability coefficient,Caco-2,13.73 ± 0.15 × 10^−6 cm/s
same,solubility (in words),Aqueous solubility,apparent pH-dependent solubility
same,Tmax,[3],≤ 2 h
CO[C@@H](C)c1c(NC(=O)Nc2ccnc(C(F)(F)F)c2)cnc2cc(Cl)nn12 [MLT-943],IC50,MALT1 [4],< 0.01 µM
same,Treg numbers,Tregs [5],rapid reduction of Tregs
same,Treg numbers,Tregs [6],rapid reduction of Tregs
same,pathology developing after Treg reduction,Tregs [6],"reversible immune dysregulation, polyendocrinopathy, enteropathy, X-linked (IPEX)-like pathology"
"CN1CCC[C@H](CN2c3ccccc3Sc3ccccc32)C1.O=C(O)CCC(=O)O [MPT-0118, (S)-mepazine succinate]","tumor growth, comparison of both salt forms",D4M.3A,comparable effects on tumor growth
same,"tumor growth, combination effect",D4M.3A,clear synergy
same,tumor growth response,D4M.3A,consistently responded
same,"tumor growth, combination effect",B16.F10,clear synergy
same,effects on PDOTS with anti-IFNγ neutralizing antibody,PDOTS,reversed
same,peak concentrations in mouse plasma,[7],≤ 1.3 µM
same,drug concentrations in tumor tissue,[7]; over the following 24 hours,3000 to 10000 nM
same,circulating Treg frequencies,circulating Tregs,No change; also recorded: no effect
same,frequency of IFNγ+ Tregs (percentage of total tumor-infiltrating Tregs),tumor-infiltrating Tregs,8.9 ± 1.01%
"CN1CCC[C@H](CN2c3ccccc3Sc3ccccc32)C1.Cl [MPT-0308, (S)-mepazine hydrochloride]","tumor growth, comparison of both salt forms",D4M.3A,comparable effects on tumor growth
same,"tumor growth, combination effect",D4M.3A,clear synergy
same,tumor growth response,D4M.3A,consistently responded
same,"tumor growth, combination effect","MC38; high dose in combination with anti-PD-1, MC38 model",additive effect
same,tumor growth,"MC38; monotherapy, immunogenic MC38 model",significant inhibition of tumor growth
same,"tumor growth, combination effect",B16.F10,clear synergy
same,MALT1 inhibition,MALT1 [8]; 3 μM,roughly 75%
same,MALT1 inhibition,MALT1 [8]; 10 μM,~95%
same,IC50,"MALT1 [8]; read-out: IC50 (MALT1-cleaved CYLD-ct), murine splenic CD4+ T cells stimulated with PMA/ionomycin",1.13 µM
same,viability of tumor spheroids lacking immune cells and tumor stroma,[9],not affected
same,antitumor activity in MDOTS with anti-IFNγ neutralizing antibody,MC38 MDOTS; 3 μM + anti-mouse IFNγ 10 μg/mL,reversed
same,antitumor activity in MDOTS,MC38 MDOTS; 3 μM,active
same,frequency of IFNγ+ Tregs (percentage of total tumor-infiltrating Tregs),tumor-infiltrating Tregs,8.9 ± 1.01%
